Measurements: ChEMBL document CHEMBL1148324 (J Med Chem, 2004)

Columns and labels:
[1] = biological target: T1, Sulfonylurea receptors; K-ATP channels (Homo sapiens, UniProt O60706+Q09428+Q14654+Q15842); test: Evaluated for K-ATP activity in terms of change in membrane potential through guinea pig bladder assay; assay type: functional, Cavia porcellus; details: target entry is the homologue from another species
[2] = biological target: T1, Sulfonylurea receptors; K-ATP channels; test: Evaluated for K-ATP activity in terms of stable twitch response through field-stimulated landrace pig detrusor assay; assay type: functional, Sus scrofa; details: target entry is the homologue from another species
[3] = biological target: T1, Sulfonylurea receptors; K-ATP channels; test: Evaluated for K-ATP activity as in vitro bladder relaxation in spontaneous Landrace pig detrusor strips (SLPD); assay type: functional, Sus scrofa; details: target entry is the homologue from another species
Procedure, shortened: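 Bladder strips taken near the trigonal region of Landrace pig bladder, contracting spontaneously (myogenic, no cholinergic component). Test agents added at increasing concentrations; the read-out is the reduction in area under the contraction curve.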

[4] = Selectivity expressed as the ratio of pEC50 (SLPD) and pEC50 (FSLPD); assay type: functional
Sus scrofa [5] = species: Sus scrofa; test: Evaluated for change in heart rate from baseline at a plasma concentration of 1.9 nM in pigs; assay type: functional
Procedure, shortened: (§1)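 Conscious female Landrace/Yorkshire swine (~12 weeks, 14–20 kg), urethra obstructed with a 7.5 mm silver omega ring, telemeterized, held in a restraint cage with ear venous catheters. After a 30 min baseline, increasing doses are given i.v. (3 min infusion) at 30 min intervals. Plasma is sampled 15 min after each dose for LC/MS. MAP and HR are averaged in 5 min bins over each 30 min period, expressed as % change from baseline; n = 2–4.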

Sus scrofa [6] = species: Sus scrofa; test: Evaluated for change in mean arterial pressure from baseline at a plasma concentration of 95 nM in pigs; assay type: functional; procedure, shortened: as §1
Sus scrofa [7] = species: Sus scrofa; test: Evaluated for change in heart rate from baseline at a plasma concentration of 95 nM in pigs; assay type: functional; procedure, shortened: as §1
Sus scrofa [8] = species: Sus scrofa; test: Evaluated for change in mean arterial pressure from baseline at a plasma concentration of 24 nM in pigs; assay type: functional; procedure, shortened: as §1
Sus scrofa [9] = species: Sus scrofa; test: Evaluated for change in heart rate from baseline at a plasma concentration of 24 nM in pigs; assay type: functional; procedure, shortened: as §1
Sus scrofa [10] = species: Sus scrofa; test: Evaluated for change in mean arterial pressure from baseline at a plasma concentration of 1.9 nM in pigs; assay type: functional; procedure, shortened: as §1
Sus scrofa [11] = species: Sus scrofa; test: Evaluated for change in mean arterial pressure from baseline at a plasma concentration of 12 nM in pigs; assay type: functional; procedure, shortened: as §1
Sus scrofa [12] = species: Sus scrofa; test: Evaluated for change in mean arterial pressure from baseline at a plasma concentration of 44 nM in pigs; assay type: functional; procedure, shortened: as §1
Sus scrofa [13] = species: Sus scrofa; test: Evaluated for change in heart rate from baseline at a plasma concentration of 167 nM in pigs; assay type: functional; procedure, shortened: as §1
Sus scrofa [14] = species: Sus scrofa; test: Evaluated for change in mean arterial pressure from baseline at a plasma concentration of 167 nM in pigs; assay type: functional; procedure, shortened: as §1
Sus scrofa [15] = species: Sus scrofa; test: Evaluated for change in heart rate from baseline at a plasma concentration of 12 nM in pigs; assay type: functional; procedure, shortened: as §1
Sus scrofa [16] = species: Sus scrofa; test: Evaluated for change in heart rate from baseline at a plasma concentration of 44 nM in pigs; assay type: functional; procedure, shortened: as §1

Row | EC50 [1] [nM] | EC50 [2] [nM] | SMILES | further results
1 | > 10000 | – | O=C1CCCC2=C1[C@H](c1ccc(F)c(-c3cccs3)c1)C1=C(CCS1(=O)=O)N2 | –
2 | 17800 | – | CC1(C)CC(=O)C2=C(C1)NC1=C([C@@H]2c2ccc(F)c(Br)c2)S(=O)(=O)CC1 | –
3 | 631 | 2690 | CC1(C)CCC(=O)C2=C1NC1=C([C@H]2c2ccc(F)c(Br)c2)S(=O)(=O)CC1 | –
4 | 1320 | – | O=C1CCCC2=C1[C@H](c1ccc(Cl)c(F)c1)C1=C(CCS1(=O)=O)N2 | –
5 | > 10000 | – | O=C1CCCC2=C1[C@H](c1ccc(Br)cc1)C1=C(CCS1(=O)=O)N2 | –
6 | 447 | 2240 | O=S1(=O)CCC2=C1C(c1ccc(F)c(Br)c1)C=C(C(F)(F)F)N2 (configuration not stated) | –
7 | 2820 | – | Cc1cc([C@H]2C3=C(CCCC3=O)NC3=C2S(=O)(=O)CC3)ccc1F | –
8 | 1860 | – | O=C1CCC2=C1C(c1ccc(Br)s1)C1=C(CCS1(=O)=O)N2 (configuration not stated) | –
9 | 7080 | – | CC1(C)CC(=O)C2=C(C1)NC1=C([C@H]2c2ccc(F)c(Br)c2)S(=O)(=O)CC1 | –
10 | 83.2 | 5620 | CC1(C)CCC2=C(C1=O)[C@H](c1ccc(F)c(Br)c1)C1=C(CCS1(=O)=O)N2 | –
11 | 1350 | 2450 | C=Cc1cc([C@H]2C3=C(CCCC3=O)NC3=C2S(=O)(=O)CC3)ccc1F | –
12 | 3310 | – | O=C1CCCC2=C1C(c1ccc(F)c(Br)c1)C1=C(CCCCS1(=O)=O)N2 (configuration not stated) | –
13 | 2040 | – | O=C1CCCC2=C1[C@H](c1ccc(F)c(F)c1)C1=C(CCS1(=O)=O)N2 | –
14 | 339 | 269 | O=S1(=O)CCC2=C1C(c1ccc(F)c(Br)c1)C1=C(CCS1(=O)=O)N2 | –
15 | 14800 | 26300 | O=C1CCC2=C1[C@H](c1ccc(F)c(Br)c1)C1=C(CCCS1(=O)=O)N2 | –
16 | 44.7 | 85.1 | CCC(C)(C)NC(=NC#N)Nc1cccnc1 | EC50 [3]: 21.9 nM
17 | 123 | 234 | O=C1CCCC2=C1[C@H](c1ccc(F)c(Br)c1)C1=C(CCS1(=O)=O)N2 | Selectivity [4]: 10; Delta HR (Sus scrofa [5]): 6.2%; Delta MAP (Sus scrofa [6]): -27%; Delta HR (Sus scrofa [7]): 56%; Delta MAP (Sus scrofa [8]): -6.9%; EC50 [3]: 22.9 nM; Delta HR (Sus scrofa [9]): 3.5%; Delta MAP (Sus scrofa [10]): -5.4%

Row | EC50 [1] [nM] | EC50 [2] [nM] | SMILES | further results
18 | 214 | 1700 | O=C1CCCC2=C1[C@H](c1ccc(F)c(-c3ccco3)c1)C1=C(CCS1(=O)=O)N2 | –
19 | 55 | 537 | O=C1CCCC2=C1[C@H](c1ccc(Br)c(Br)c1)C1=C(CCS1(=O)=O)N2 | –
20 | 2290 | – | CCc1ccc([C@H]2C3=C(CCCC3=O)NC3=C2S(=O)(=O)CC3)cc1[N+](=O)[O-] | –
21 | > 10000 | – | O=C1CCC2=C1C(c1cncc([N+](=O)[O-])c1)C1=C(CCS1(=O)=O)N2 (configuration not stated) | –
22 | 209 | 676 | O=C1CCCC2=C1[C@H](c1cc(Br)c(F)cc1O)C1=C(CCS1(=O)=O)N2 | –
23 | 1050 | – | CC(=O)c1cc([C@H]2C3=C(CCCC3=O)NC3=C2S(=O)(=O)CC3)ccc1F | –
24 | 53.7 | – | COC(=O)C1=C(C)NC2=C(C1c1ccc(F)c(Br)c1)S(=O)(=O)CC2 (configuration not stated) | –
25 | – | – | CC1(C)Oc2ccc(C#N)cc2[C@H](N2CCCC2=O)[C@H]1O (single isomer, unassigned) [(-)-CROMAKALIM] | Delta MAP (Sus scrofa [11]): -6.3%; Delta MAP (Sus scrofa [12]): -12%; Delta HR (Sus scrofa [13]): 47%; Delta MAP (Sus scrofa [14]): -33%; Delta HR (Sus scrofa [15]): 13%; Delta HR (Sus scrofa [16]): 38%
26 | 575 | 20400 | O=C1CCCC2=C1[C@H](c1cc(Br)ccc1O)C1=C(CCS1(=O)=O)N2 | –
27 | > 10000 | – | CC1(C)CCC(=O)C2=C1NC1=C([C@@H]2c2ccc(F)c(Br)c2)S(=O)(=O)CC1 | –
28 | 219 | 9550 | O=C1CCCC2=C1[C@H](c1ccc(C(F)(F)F)c(Br)c1)C1=C(CCS1(=O)=O)N2 | –
29 | 3160 | – | N#Cc1cc(C2C3=C(CCC3=O)NC3=C2S(=O)(=O)CC3)ccn1 (configuration not stated) | –
30 | 25.7 | 724 | O=C1CCCC2=C1[C@H](c1ccc(Cl)c(Br)c1)C1=C(CCS1(=O)=O)N2 | –
31 | 5890 | 12900 | N#Cc1cccc([C@H]2C3=C(CCCC3=O)NC3=C2S(=O)(=O)CC3)c1 | –
32 | > 10000 | – | Cc1ccc([C@H]2C3=C(CCCC3=O)NC3=C2S(=O)(=O)CC3)cc1S(C)(=O)=O | –
33 | 251 | 676 | CCc1cc(C#N)ccc1Nc1c(N[C@H](C)C(C)(C)C)c(=O)c1=O | Selectivity [4]: 6.6; EC50 [3]: 102 nM
34 | 21.9 | 309 | Cc1ccc([C@H]2C3=C(CCCC3=O)NC3=C2S(=O)(=O)CC3)cc1I | –
